Fewer inactive variants are shown than the library holds.
B1: tRNA (parent)
chain: GUUCCGUUGGCGUAAUGGUAACGCGUCUCCCUCCUAAGGAGAAGACUGCGGGUUCGAGUCCCGUACGGAACG

Variants of: B1
Assay: yeast fitness relative to wild type (ratio to wild type); higher = fitter; tRNA-Arg(CCU), competitive growth, 37 C, YPD
Outline: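 The tRNA-Arg(CCU) gene variants were made by chemical synthesis with a 3% per-site mutation rate at 69 sites and inserted at the native genomic locus of Saccharomyces cerevisiae. After pooling, the strains were competed in YPD at 37°C for 24 hours in six parallel replicates. Gene amplicons from the start population and each end population were read by 100-nucleotide paired-end sequencing, and Darwinian fitness relative to wild type was taken from genotype frequency changes. Genotypes needed ≥ 100 starting reads, and estimates < 0.5 were set to 0.5.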
Work on GUUCCGUUGGCGUCAUGGUAACGCGUCUCGCUCCUAAGGAGAAGACUGCGGGUUCGAGUCCCGUACGGAACG yielded a yeast fitness of 0.508. GUUCCGUUGGCGUAAUGGUCACGCGUCUCCCUCCUAAGGAGUAGACUGCGGGUUCGAGUCCCGUACGGAACG gave a yeast fitness of 0.782. Work on GUACCGUUGGCGUGGUGGUUACGCGUCUCCCUCCUAGGGAAAAGACUGCGGGUUCGAGUCCUGUAUGGAACG yielded a yeast fitness of no more than 0.5. Variant GUUUCAUUGGCGUAAUGGUAACGCGUCUCCCUCCUCAGGAGAAGACUGCGGGUUCGAGUCCCGUACGGAACG has a yeast fitness of no more than 0.5. With GUUCUGUUGGUGUAAUGGUAACGCGUCGCCCUCCUAAGGCGAAGACUGCGGGUUCGAGUCCCGUACGGAACG the yeast fitness was 1.13. GUUCCGUUGGCGUAAUGGUAACGCGUCUCCCUCAUAAGGUGAAGACUGCGGGUUCGAGUCCCGUACAGAACG showed a yeast fitness of no more than 0.5. For GUUCCGUUGGCGUAAUGGUAACGCGUCUCCCUCCUAAGGAGAAGCGUGCGGGUUCGAGUCCCGUACGAAACG, the yeast fitness was 0.678. GUUCCGUUGGCCUAAUAGUAACGCGUCUCCCUCCUAAGGAGAAGAGUGCGGGUUCGAGUCCCGUAAGGAACG showed a yeast fitness of no more than 0.5. Work on GUUCCGUUGGCGUAAUGGUAACGCGUUUCCCUCCUGAGGAGCAGACUGUGGGUUCGAGUCCCGUACGGAACG yielded a yeast fitness of 0.574. For GUACCGUUAGCGUAAUGGUAACGCGUCUGCCUCCUAAGGAGAAGACUGCGGGUUCGAGUCCCGUACGGAACG, the yeast fitness was 0.585. GUUCCGGGGGCGUACUGGUAACGCGUCUCCCUCCUAAGGAGAAGACUGCGGGUUCGAGUCCCGUACGGAACG gave a yeast fitness of 0.543. For GUACGGUUGGCGGAAUGGUAACGCGUCUCCCUCCUAAGCAGAAGACUGCGGGUUCGAGUCCCGUACGGACCG, the yeast fitness was no more than 0.5. Work on GUUCGGUUGGCGUUAUGAUAUCGCGUCUCCCUCCUAAGGAGGAGACUGCGGGUUCGAGUCCCGUACGGAACG yielded a yeast fitness of 0.646. In the case of GUUCCGUUGGCGUAAUGGUAACGCGUCUCUCUCCUAAGGAGAAGACUCCGGGUUCGAGUCCCGUACGCAACG, the yeast fitness is reported as 0.636. GAUCCGUUGGCGUAAUGGUAACGCGUCUCCCUCCUAACGCGAAGACUGUGGGUUCGAGUCCCGUACGGAACG gave a yeast fitness of 0.527. Variant GUUCCGUUGGCGUAAUGGUAACGCGUCUCCCUCAUAAGGAGAAGACGGGGGGUUCGAGUGCCGUACGGAACG has a yeast fitness of 0.571. Variant GUUCCCUUGGCCUAUUGGUACCGCGUCUCCCUCCUAAGGAGAAGACUGUGCGCUCGAGUCCCGUACGGAACG has a yeast fitness of no more than 0.5. GUUCCGUUGGCGUAAUGGUAACGCGUCUCCCCCCUAAGCAGAAGACUGCCGGUUCGAGUCCCGUACGGAACG showed a yeast fitness of no more than 0.5. GUUCCGUUGGCGUAAUGGUAACGCGUCUCCCUCCUGAGGAGAAGACUGCGGAUUCGAGUCCCGUAAGGUACG showed a yeast fitness of no more than 0.5. Variant GUUCCGUUGGCGUAAUGGUAACGCGUCUCCCUCCUAAGGAGAAGACAGCGGGUUAGAGUCCCGUACGAAACG has a yeast fitness of 0.532. In the case of GUUCUGUUGGCGUAAUGGUAACGCGUCUCCCUCCUACGGAGACGCCUGCGGGUUCGAGUCCCGUACGGAACG, the yeast fitness is reported as no more than 0.5. For GUUCCGUUGGCGUAAUGGUAACGUGUCUCCCUCCUAAGGAGAAGCCUGCGGGUUCGACUCCCGUACGGAACG, the yeast fitness was 0.554. Work on GUUCCGUUGGCGUAAUGGUAACGCGUUUCCCUCGUAAGGAGAAGACUGCGGGUUCGAGUACCGUACGGAACG yielded a yeast fitness of no more than 0.5. Variant GUUCCGUUGGCGUAAUGGUAACGCGUAUCCCUCCUAAGGAGAAGUCUGUGGGUUCGAGUCCCGUACCGAACG has a yeast fitness of no more than 0.5. GUUCCGUUGGCGUAAUGGUAAAGCGUCUCCCUCCUAAGGAGAAGACUGCGCGUUCGAGUCCCGUACGGUACG gave a yeast fitness of 0.74. In the case of GUUCCGUUGACGUAAUGGUAACGCGUCUCCCUCCUAAGGAGAAGACUGCGGGUUUGAGUCCCGUACGGAACG, the yeast fitness is reported as 0.559. Variant GUUCCCUUGGCGUAAUGGUAACGCGUCUCCCUUCUAAGGAGAAGACUGCGGCUUAGAGUCCCGUACGGAACG has a yeast fitness of no more than 0.5. With GUUCCGUUGGCGUAAUGGUGACGCGUCUCCCUCCUAAGGAGAGGACGGCGGGUUCGAGUCCCGUACCGAACG the yeast fitness was no more than 0.5. For GUUCCGUUGGCGUGAUGGUAACGCGUCUCCCUCCUAAGGAGAAGACUCCGGGUUCGAGUCCCGUACCGAACG, the yeast fitness was no more than 0.5. For GUUCCGUUGGCGUAAUCGUAACGCGUCUCCCUCCUAAGGAGAAGACUGCGGGAUCACGUCCCGUCCGGAACG, the yeast fitness was no more than 0.5. With GUUCCGUUGACGUAAUGGUAACGCGUCUCCCUCCUACGGAGAAGACUGCGGGUUCGCGUCCCGUACGGAACG the yeast fitness was no more than 0.5. GUUCCGUUGGCGUAACGGUAACGCCUCUCCCUCUUAAGGAGAAGACUGCGGGUUCGAGUCCCGGACGGAACG gave a yeast fitness of 0.585. With GUUCCGUUGGCGUAAUGGUAACGCGACUUCCUUCUAAGGAGAAGACUGCGGGUUCGAGUCCGGUACGGAACG the yeast fitness was 1.09. For GUUCCGUUACCGUAAUGGUAACGCCUCUCCCUUCUAAGGAGAAGACUGCGGGUUCGAGUCCAGUAUGGAACG, the yeast fitness was no more than 0.5. With GUUCCGUUGGCGUAAUGGUAUCGCGUUUCCCUCCUAAGGAGAAAACUGCGGGUUCGAGUCCCGUACGGAACG the yeast fitness was no more than 0.5. Variant GUUCCGUUGGCGUAAUGGUAACGGGUCUCCGUCCUAAGGAGAAGACUGCGGGUUCGAGUCGCGUACGGAACG has a yeast fitness of 0.507. GUUCCGUUGGCGUCUUGGUAACGCGUCUCCCUCCUAAGGAGAAGACUGCGGGUUCGAGUCCGGUACGGAACG gave a yeast fitness of no more than 0.5.

Reference: the RNAGym collection of RNA variant scans (doi:10.1126/science.aae0568)
